# Compound activity from PubChem BioAssay.
# The list is not random: actives were taken first. Their share in the collection is about 1.9%.
# LMPTP inh = LMPTP (human) inhibition | inhibition, % at 20 µM | recombinant LMPTP-A, OMFP fluorogenic substrate, fluorescence intensity | P24666 | actives 0.22% (n = 360,000) | AID 651560;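 active means compounds that cut the enzyme signal by at least half of the control window in the single-dose screen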;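 further: plate controls were DMSO wells with enzyme plus substrate for no effect and substrate without enzyme for full effect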
#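 Test system: LMPTP-A phosphatase enzyme; input: 0.625 nM LMPTP-A final; reagent: OMFP substrate, 400 µM final; compound dosing: 20 µM single dose, 3% DMSO; incubation: 50 min dark incubation at room temperature; measured by: endpoint fluorescence intensity from OMFP dephosphorylation; measure: % inhibition relative to no-enzyme and uninhibited control wells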
# Scp1 inh = blocks human Scp-1 phosphatase activity. inhibition, % at 20 µM. AID 493091. Recombinant Scp1, phosphopeptide, malachite green phosphate absorbance. Q9GZU7. actives 0.88% (n = 340,000);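 active means inhibition above about 50% at 20 µM, limit read from the data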;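 further: plate controls were DMSO wells with enzyme for no effect and wells lacking enzyme for full effect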
#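 Incubation: 45 min enzyme reaction at room temperature / System: truncated SCP-1 phosphatase (76-261aa) / Reagent: Phospho 17-mer peptide substrate / Buffer or medium: Acidic Tris acetate buffer with magnesium and detergent / Signal: absorbance at 630 nm / Doses: one concentration, 20 µM, with 1.0% DMSO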
# DNMT1 inh = blocks human DNA methyltransferase DNMT1. P26358. DNMT1 molecular beacon, Hinp1I cleavage, fluorescence. inhibition (reported as % activation of signal), % at 10 µM. actives 0.83% (n = 360,000). AID 588458; in the data active means inhibition above about 50%
# UBC9 SUMO inh = SUMOylation inhibition | P63279 | HTRF SUMOylation assay, SAE1/SAE2 + UBC9, in vitro | inhibition, % at 35 µM | actives 0.36% (n = 290,000); in the data active means inhibition above about 50%, passing the limit was not always enough
# SUMO1-SIM PPI = SUMO1-SIM interaction modulation; inhibition, % at 20 µM; SUMO1 binding to a labelled peptide, TR-FRET, 1 h; P63165; actives 0.33% (n = 360,000); AID 602429; in the data active means inhibition above about 37%
# Target sequence (P63165 whole entry, looked up): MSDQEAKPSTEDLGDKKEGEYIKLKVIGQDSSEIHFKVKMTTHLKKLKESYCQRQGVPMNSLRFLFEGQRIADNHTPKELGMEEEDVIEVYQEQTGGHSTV
# STEP inh = inhibitors of human striatal-enriched phosphatase STEP; recombinant STEP, OMFP fluorogenic substrate, fluorescence; inhibition, % at 20 µM; P54829; actives 0.25% (n = 360,000);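 active means inhibition at 20 µM, scaled per plate between control wells, above about 37%, limit read from the data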;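 further: 0% = DMSO with enzyme and substrate and 100% = substrate only without enzyme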
# Target sequence (P54829 whole entry, looked up): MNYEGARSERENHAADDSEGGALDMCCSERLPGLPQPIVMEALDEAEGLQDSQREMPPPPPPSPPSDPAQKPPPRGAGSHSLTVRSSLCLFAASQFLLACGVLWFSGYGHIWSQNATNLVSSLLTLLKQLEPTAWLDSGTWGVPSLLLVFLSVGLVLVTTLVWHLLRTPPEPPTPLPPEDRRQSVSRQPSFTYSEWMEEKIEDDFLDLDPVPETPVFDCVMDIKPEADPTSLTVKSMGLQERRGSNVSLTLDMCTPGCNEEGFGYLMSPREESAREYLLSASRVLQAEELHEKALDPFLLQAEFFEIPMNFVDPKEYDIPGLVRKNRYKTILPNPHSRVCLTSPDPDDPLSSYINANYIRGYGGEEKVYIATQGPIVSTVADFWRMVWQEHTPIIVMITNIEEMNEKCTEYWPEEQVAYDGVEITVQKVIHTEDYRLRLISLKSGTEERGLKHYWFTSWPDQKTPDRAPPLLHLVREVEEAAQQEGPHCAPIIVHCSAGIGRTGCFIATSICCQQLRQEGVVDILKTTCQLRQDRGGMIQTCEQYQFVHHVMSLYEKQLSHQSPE
#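 Test system: STEP tyrosine phosphatase / Reagent: OMFP at 25 µM / Doses: 20 µM, 1% DMSO / Read-out: percent inhibition scaled to no-enzyme and uninhibited-enzyme controls, plate-pattern corrected / Detection: FITC-channel fluorescence of OMFP product / Medium: Bis-Tris buffer pH 6.0, 2.5 mM DTT, 0.005% Tween 20 / Schedule: 20 min at room temperature, dark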
# Scp-1 conf = confirmation of human Scp-1 phosphatase inhibitors; shares compounds with Scp1 inh; recombinant SCP-1 catalytic domain, phosphate release, malachite green absorbance; inhibition, % at 20 µM; actives 61% (n = 2,500); AID 540281;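 further: plate controls were DMSO with enzyme for no effect and buffer wells lacking enzyme for full effect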
# MG interference = colorimetric interference in Scp-1 counter-screen | shares compounds with Scp1 inh | apparent inhibition (interference), % at 20 µM | Colorimetric interference counterscreen, malachite green absorbance 630 nm | 2,500 tested, under 10 active;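 further: compounds added after enzyme reaction finished so only phosphate colour detection is probed; plate controls were DMSO wells with completed Scp-1 reaction for no effect and substrate wells lacking enzyme for full effect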
# Scp-1 Tm shift = binds human Scp-1, shifting its melting temperature; shares compounds with Scp1 inh; Recombinant SCP1, Sypro Orange thermal shift Tm; thermal shift relative to vanadate control, % at 40 µM; actives 25% (n = 1,500); AID 540329;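 active means substances whose mean melting-temperature shift, as a percentage of the reference inhibitor's shift, reaches about 5.3%, limit read from the data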;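 further: 0% = Tm of DMSO wells and 100% = Tm with sodium orthovanadate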
# DNMT1 confirm = DNMT1 inhibition confirmation, single concentration. DNMT1 molecular beacon HinP1I cleavage, fluorescence. actives 8% (n = 2,300). AID 602385. inhibition, % at 10 µM. shares compounds with DNMT1 inh;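 active means average inhibition of at least 30% in the single-concentration confirmation test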
# Beacon interf = beacon fluorescence artifact counter-screen; actives 1% (n = 2,300); activation (fluorescence interference), % at 10 µM; DNMT1 molecular beacon spectral interference counterscreen, fluorescence 485/520; shares compounds with DNMT1 inh;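 active means activation of at least 30% at 10 µM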;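 further: DNMT1 catalytic domain with a HinP1I cleavage step and a FAM/dabcyl DNA beacon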
# Active calls of the source: *; ? = inconclusive; · = not tested or not shown.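 How the source made its calls, unless noted: active means inhibition of at least 30% at 20 µM; inactive means the rest.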
SMILES,LMPTP inh,Scp1 inh,DNMT1 inh,UBC9 SUMO inh,SUMO1-SIM PPI,STEP inh,Scp-1 conf,MG interference,Scp-1 Tm shift,DNMT1 confirm,Beacon interf
CCOc1ncccc1C(=O)OCC(=O)c1cc(OC)c(OC)c(OC)c1,0.8,-10.4,0.1,20.4,-3.8,0.7,·,·,·,·,·
Cc1ccc(C(=O)N2CCCCC2C(=O)O)o1 (stereo not drawn),-1.5,-5.2,0.1,25.0,1.2,1.8,·,·,·,·,·
Cc1ccc(OCC(=O)Nc2nnc(S(=O)(=O)N3CCCCC3)s2)cc1,30.7,71.5*,88.8*,20.0,42.9*,3.1,56.9*,-20.5,5.7*,12.6,0.0
CCCCN1C(=O)C(CC(=O)NCC2CCCCC2)CC(C(=O)N2CCOCC2)=C1C (stereo not drawn),-1.5,·,-0.4,·,2.4,0.9,·,·,·,·,·
O=C(O)C1=C(C(=O)O)C2C=CC1C2,0.6,72.0*,60.4*,·,24.5,33.3,51.6*,-15.0,-3.0,5.0,2.4
Cc1nnc(SCC(=O)NCCC2=CCCCC2)[nH]c1=O,-1.0,-4.9,5.6,·,10.0,9.7,·,·,·,·,·
O=C(O)c1cc(-c2ccco2)nn1-c1cccc(Cl)c1,8.2,66.1*,105.4*,49.3,44.4*,16.2,57.6*,-14.7,8.4*,7.4,-1.9
O=C(CCNS(=O)(=O)c1ccc(Br)cc1)N1CCCCCCC1,3.5,5.1,1.4,·,1.0,0.1,·,·,·,·,·
COc1ccccc1C(=O)NNC1CC(=O)N(c2ccc3c(c2)OCCO3)C1=O (stereo not drawn),-0.8,-4.4,0.2,-2.9,-0.6,-2.6,-21.5,-15.9,·,·,·
CCOc1ccccc1-n1nnnc1SCC(=O)NC(=O)Cc1ccccc1,-1.5,-1.2,-0.5,·,0.1,-1.1,·,·,·,·,·
Brc1ccc(-c2nn3c(-c4ccco4)nnc3s2)o1,10.0,52.1*,84.1*,10.9,17.7,16.7,22.2,-16.2,·,2.6,3.6
COc1ccc(/C=N/NC(=O)c2cccnc2)cc1CN1CCCc2ccccc21,2.2,-0.3,-8.8,-19.7,-3.4,0.0,·,·,·,·,·
O=C(COc1ccccc1F)N1N=C(c2cccs2)CC1c1ccco1 (stereo not drawn),2.4,31.9,11.7,·,-2.5,1.0,·,·,·,·,·
Clc1ccc(-c2ccc(-c3nn4c(-c5ccco5)nnc4s3)o2)cc1,26.2,77.3*,78.1*,·,30.0,4.6,50.0*,-10.6,-0.5,2.1,-0.6
O=C(COC(=O)C1CC2C=CC1C2)NCc1ccco1 (stereo not drawn),3.9,71.4*,89.3*,28.9,2.4,4.2,70.3*,-4.9,-3.1,14.4,7.7
CCCOc1ccc(/C=c2\sc3nc(-c4ccco4)nn3c2=O)cc1OCC,2.1,84.0*,73.0*,2.3,13.7,1.3,9.1,-25.2,·,2.6,1.1
CC1(CC(=O)N/N=C/c2cc([N+](=O)[O-])c(O)cc2O)OCCO1,69.3*,69.5*,69.4*,14.7,-14.2,14.5,64.2*,-3.5,6.1*,2.4,-3.0
CCC1NC(=O)c2cc3ccccc3cc2-n2c1nc1cc(OC)c(OC)cc1c2=O (stereo not drawn),-1.6,·,0.4,·,-8.3,-1.7,·,·,·,·,·
Cc1cccc(C(=O)N[C@H](C(=O)OCc2cc(=O)n3c(n2)sc2ccccc23)C(C)C)c1,23.1,72.5*,98.1*,12.4,7.8,9.1,49.7*,-22.1,2.4,3.1,0.6
Cc1ccc(C(=O)C2=C(O)C(=O)N(Cc3ccco3)C2c2ccc(N(C)C)cc2)o1 (stereo not drawn),1.1,6.9,-0.2,-7.1,-3.1,1.4,·,·,·,·,·
CCCOc1cccc(C(=O)NCCNC(=O)c2ccc(C)nc2)c1,-0.5,-9.0,2.0,-7.1,0.0,1.4,·,·,·,·,·
COc1ccc(OC)c([N+](=O)[O-])c1C(N)=O,14.1,67.7*,75.0*,11.8,4.6,20.9,61.6*,-6.5,-9.5,2.2,-1.9
N#CCCN(C(=O)COC(=O)c1cc(=O)c2ccccc2o1)c1ccccc1,-1.3,2.3,4.3,·,-6.8,1.2,·,·,·,·,·
O=C(Nc1ccc(-c2nc3ccccc3s2)c(O)c1)C1=COCCO1,52.8*,98.1*,69.8*,?,1.6,22.3,71.4*,-7.3,9.9*,4.9,4.8
O=C(CSc1nc2c(sc3ccccc32)c(=O)n1CCCN1CCCC1)NCc1ccco1,15.3,-11.2,0.2,1.5,-1.7,-3.0,·,·,·,·,·
SMILES,LMPTP inh,Scp1 inh,DNMT1 inh,UBC9 SUMO inh,SUMO1-SIM PPI,STEP inh,Scp-1 conf,MG interference,Scp-1 Tm shift,DNMT1 confirm,Beacon interf
COc1ccc(C2=CC3=C(Br)C(=O)C(C)(OC(=O)c4ccco4)C(=O)C3=CO2)cc1 (stereo not drawn),2.2,20.6,33.3,6.2,32.0,0.0,·,·,·,·,·
Cc1onc(-c2ccccc2Cl)c1C(=O)NCc1ccco1,20.6,82.8*,63.0*,65.8,2.7,2.8,-6.8,-10.9,·,4.3,0.7
COc1ccc(O)c(/C=N/NC(=O)c2c(C)nnn2-c2nonc2N)c1,16.3,100.1*,96.2*,23.8,-4.9,68.5*,86.2*,-9.3,-11.6,5.7,1.4
Cc1c(CCC(=O)NCC(=O)NCC(=O)O)c(=O)oc2cc3oc4c(c3cc12)CCCC4,0.5,1.4,0.8,16.0,6.6,0.1,·,·,·,·,·
COc1ccc(S(=O)(=O)N2CCC(C(=O)NCCCc3ccccc3)CC2)cc1,-0.5,-5.5,0.3,·,4.9,-0.1,·,·,·,·,·
CCC(=O)Nc1cc(C(=O)O)ccc1S(=O)(=O)c1ccc(C)cc1,-1.4,66.9*,63.4*,2.8,7.1,9.0,56.5*,-4.9,3.6,-0.6,1.2
O=C(O)c1cc(-c2ccco2)nc2ccccc12,-0.7,59.4*,60.7*,20.3,8.2,-0.7,43.1*,-17.8,-2.5,0.8,-1.7
S=c1[nH]nc(-c2cc(-c3ccco3)[nH]n2)n1-c1ccccc1Cl,1.0,75.3*,73.2*,69.0,34.2,5.3,31.1*,-17.5,10.5*,8.8,8.6
